The test system of one data set is HEK293. Kind of data set: Cytotoxicity against HEK293 cells assessed as change in morphology up to 400 uM after 4 to 24 hrs by microscopic assay. The conditions noted are these: human. Type of data set: cell-based. An outline of the steps:
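HEK293 cells treated as in the viability assay (4 or 24 h, DMSO vehicle control). Imaged by epifluorescence microscopy at 20X magnification to assess growth and morphology.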

The target in data set [1] is Metallo-beta-lactamase type 2 (Klebsiella pneumoniae) (UniProt C7C422). Kind of data set: Inhibition of NDM1 in Klebsiella pneumoniae isolate Cm1.63 assessed as potentiation of imipenem-induced antibacterial activity by measuring imipenem MIC at 100 mg/L after 18 to 20 hrs by broth microdilution assay (reference value: 8 mg/L). On the technique in general: In broth dilution the organism is exposed to a series of concentrations in liquid medium.

For data set [2], the target named is T1, Protein deacetylase HDAC6 (Homo sapiens) (UniProt Q9UBN7).
T1 sequence (whole entry): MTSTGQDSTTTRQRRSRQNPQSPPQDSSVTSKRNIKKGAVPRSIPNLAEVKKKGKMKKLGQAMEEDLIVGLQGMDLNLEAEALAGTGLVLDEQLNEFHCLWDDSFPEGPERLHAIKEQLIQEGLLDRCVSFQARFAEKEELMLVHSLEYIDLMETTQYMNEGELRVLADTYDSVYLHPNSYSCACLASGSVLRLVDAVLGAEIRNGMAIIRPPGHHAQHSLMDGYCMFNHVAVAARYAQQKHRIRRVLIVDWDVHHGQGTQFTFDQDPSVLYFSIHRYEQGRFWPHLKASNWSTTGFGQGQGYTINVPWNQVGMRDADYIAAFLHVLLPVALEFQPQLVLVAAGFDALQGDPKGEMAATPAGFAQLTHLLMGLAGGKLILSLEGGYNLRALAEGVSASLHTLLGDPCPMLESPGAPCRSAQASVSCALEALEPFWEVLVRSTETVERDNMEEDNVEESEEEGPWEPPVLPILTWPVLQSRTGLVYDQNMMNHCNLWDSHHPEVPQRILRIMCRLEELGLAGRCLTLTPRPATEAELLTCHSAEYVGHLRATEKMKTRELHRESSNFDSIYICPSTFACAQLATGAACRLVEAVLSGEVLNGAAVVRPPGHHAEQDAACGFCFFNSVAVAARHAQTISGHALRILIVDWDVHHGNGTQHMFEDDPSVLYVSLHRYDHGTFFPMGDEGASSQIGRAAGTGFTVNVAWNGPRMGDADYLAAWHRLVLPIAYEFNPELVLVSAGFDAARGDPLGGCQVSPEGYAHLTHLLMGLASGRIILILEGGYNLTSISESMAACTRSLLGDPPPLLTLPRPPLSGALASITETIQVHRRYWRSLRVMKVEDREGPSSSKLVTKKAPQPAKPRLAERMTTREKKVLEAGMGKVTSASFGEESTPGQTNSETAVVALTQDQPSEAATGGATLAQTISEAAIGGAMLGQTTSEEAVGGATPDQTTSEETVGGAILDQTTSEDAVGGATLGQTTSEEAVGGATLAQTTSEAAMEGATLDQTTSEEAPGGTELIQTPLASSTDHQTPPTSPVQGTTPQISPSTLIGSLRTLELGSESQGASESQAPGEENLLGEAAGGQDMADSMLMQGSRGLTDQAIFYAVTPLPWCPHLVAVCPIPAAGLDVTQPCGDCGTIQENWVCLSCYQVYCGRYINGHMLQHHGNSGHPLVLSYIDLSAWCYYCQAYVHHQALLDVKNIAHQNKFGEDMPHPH
Kind of data set: Inhibition of full length human N-terminal GST-tagged HDAC6 expressed in baculovirus infected sf9 cells at 10 uM using HDAC substrate 3 preincubated for 5 mins followed by substrate addition measured after 30 mins by fluorescence assay. In short, it runs like this: (§1)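 Inhibitor pre-incubated 5 min, then HDAC substrate 3 (20 μM) added, 30 min at 37 °C. Developer added for 15 min at room temperature; fluorescence read at ex/em 360/460 nm. Activity relative to no-inhibitor wells, with 200 μM SAHA as 0%. Run in triplicate.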

In data set [3] the target is Histone deacetylase 1 (Homo sapiens) (UniProt Q13547). Kind of data set: Inhibition of full length human C-terminal FLAG/His-tagged HDAC1 expressed in baculovirus infected sf9 cells at 10 uM using HDAC substrate 3 preincubated for 5 mins followed by substrate addition measured after 30 mins by fluorescence assay. An outline of the steps: as §1
Data set [4] has as its target Metallo-beta-lactamase type 2 (Klebsiella pneumoniae) (UniProt C7C422). Kind of data set: Inhibition of NDM1 in Klebsiella pneumoniae isolate Pd1.54 assessed as potentiation of imipenem-induced antibacterial activity by measuring imipenem MIC at 100 mg/L after 18 to 20 hrs by broth microdilution assay (reference value: 8 mg/L).
Data set [5] relates to Bacteria. Kind of data set: Binding affinity to bacterial NDM-1 expressed in Escherichia coli BL21(DE3) assessed as Zn2+ stripping at 24 uM after 30 mins by equilibrium dialysis method relative to control. An outline of the steps: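 NDM-1 (8 μM final) in 50 mM HEPES pH 7.5 mixed with compound at 0–128 μM for 30 min. Then dialyzed 4 h against metal-free 50 mM HEPES pH 7.5. Residual Zn(II) measured by ICP-AES at 213.856 nm.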
(In equilibrium dialysis only unbound substance equilibrates across the membrane.)

Data set [6] has as its target Metallo-beta-lactamase type 2 (Klebsiella pneumoniae) (UniProt C7C422). Kind of data set: Inhibition of NDM1 in Klebsiella pneumoniae isolate Pd1.49 assessed as potentiation of imipenem-induced antibacterial activity by measuring imipenem MIC at 100 mg/L after 18 to 20 hrs by broth microdilution assay (reference value: 4 mg/L).
For another data set, the system named is Escherichia coli. Kind of data set: Effect on growth of Escherichia coli isolate Ch8.69 at 100 mg/L after 18 to 20 hrs by broth microdilution assay. In short, it runs like this:
(§2)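 Mueller-Hinton broth microdilution per CLSI, triplicate. blaNDM-1 clinical isolates grown from OD600 0.1 to 0.224 (~1–2 × 10^8 CFU/mL), diluted 3 μL into 4997 μL MH, and 100 μL added to 100 μL of compound (100 mg/L) alone. Incubated 37 °C for 18–20 h, then scored for growth.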

Data set [7] can be described thus: Selectivity ratio of compound effect for inhibition of bacterial MBP-fused NDM1 expressed in Escherichia coli BL21(DE3) to compound effect for inhibition of human MMP2 (Tyr110 to Asp452 residues) expressed in yeast.
In another data set the test system is Klebsiella pneumoniae. Kind of data set: Effect on growth of Klebsiella pneumoniae isolate Pd1.55 at 100 mg/L after 18 to 20 hrs by broth microdilution assay. In short, it runs like this: as §2
Data set [8] in a line: Metal chelating activity assessed as Co2+-compound complex formation at 1 equiv by 1H NMR spectroscopic method. Type of data set: functional. An outline of the steps:
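Apo-NDM-1 concentrated to ~1 mM and given 2 equivalents of CoCl2, in 50 mM HEPES, 150 mM NaCl, 10% D2O, pH 6.8. Compounds, from DMSO stocks of 50–100 mM, titrated in. 1H NMR spectra recorded at 292 K at 300.16 MHz.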

Data set [9] relates to Bacteria. In words: Binding affinity to bacterial CoCoNDM-1 expressed in Escherichia coli BL21(DE3) assessed as metal stripping at 2 equiv by 1H NMR spectroscopic method. An outline of the steps:
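Apo-NDM-1 concentrated to ~1 mM and loaded with 2 equiv CoCl2. Samples in 50 mM HEPES, 150 mM NaCl, 10% D2O, pH 6.8. Compounds from 50–100 mM DMSO stocks titrated in ~5 μL aliquots. 1H spectra recorded at 292 K, 300.16 MHz.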

Active and inactive are the calls of the source. The calls are words filed in the database; no cut-off is given here.

Sequence of Metallo-beta-lactamase type 2 (Klebsiella pneumoniae) (C7C422 whole entry): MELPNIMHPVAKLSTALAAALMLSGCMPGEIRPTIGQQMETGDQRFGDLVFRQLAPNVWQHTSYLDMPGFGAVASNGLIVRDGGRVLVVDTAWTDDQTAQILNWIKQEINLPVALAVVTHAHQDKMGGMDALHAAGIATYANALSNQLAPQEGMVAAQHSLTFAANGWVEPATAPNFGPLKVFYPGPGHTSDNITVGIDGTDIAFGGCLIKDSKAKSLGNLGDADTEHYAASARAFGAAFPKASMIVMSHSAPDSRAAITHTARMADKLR
Sequence of Histone deacetylase 1 (Homo sapiens) (Q13547 whole entry): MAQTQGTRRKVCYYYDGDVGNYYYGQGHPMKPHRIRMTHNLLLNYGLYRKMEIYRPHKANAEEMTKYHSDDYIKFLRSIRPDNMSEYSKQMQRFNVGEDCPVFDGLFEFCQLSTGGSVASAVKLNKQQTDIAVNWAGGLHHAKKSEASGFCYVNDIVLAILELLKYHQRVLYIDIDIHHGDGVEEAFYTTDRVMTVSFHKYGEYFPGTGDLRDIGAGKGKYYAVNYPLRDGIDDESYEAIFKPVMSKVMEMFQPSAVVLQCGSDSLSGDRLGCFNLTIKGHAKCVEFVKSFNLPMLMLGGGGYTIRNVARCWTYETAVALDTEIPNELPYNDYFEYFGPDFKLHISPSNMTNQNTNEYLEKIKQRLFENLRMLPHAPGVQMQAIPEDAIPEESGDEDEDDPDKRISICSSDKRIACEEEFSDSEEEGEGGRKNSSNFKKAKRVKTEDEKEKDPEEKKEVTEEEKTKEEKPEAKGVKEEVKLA

Take `Nc1cccc(-c2cc(C(=O)O)nc(C(=O)O)c2)c1`: the Activity result with HEK293 is “Non-Toxic”; in the data set with Bacteria [5], 10 to 20%; with Escherichia coli, “Non-Toxic”; in the data set on Klebsiella pneumoniae, “Non-Toxic”. Moreover, the values for the MIC in data set [1], in data set [4] and in data set [6] were 1 µg/mL, 0.5 µg/mL and 1 µg/mL, respectively. The inhibition entry in data set [2] and in [3] was “inactive” throughout. Also, the Selectivity ratio in data set [7] lay in the range of 100 to 1000. Moreover, the result (in data set [8]; in the data set with Bacteria [9]) was Active.
